# The list is not random: actives were taken first. Their share in the collection is about 2.1%.
# SR-BI DiI-HDL act – enhances SR-BI lipid uptake from DiI-HDL | CHO ldlA[mSR-BI] cells, DiI-HDL uptake fluorescence, 3 h; 100 = double the neutral-control signal | 320,000 tested, 0.096% active | activation, % at 12.5 µM;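 active = mean replicate activation of at least 60% and every replicate at or above 60%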;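 note: 0% = median plate neutral-control signal and 100% = twice that signal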
#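 Material: SR-BI-overexpressing, LDLR-lacking CHO cells | Dosing: Single compound concentration, delivered by pin transfer | Probe or stimulus: Labelled HDL, 10 µg/mL | Signal: Bottom-read cell fluorescence after medium removal, ex 550/em 595 nm | Schedule: 3 h, 37 °C | Evaluation: HDL uptake via cellular fluorescence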
# miR122 inh – inhibitors of miR-122 in Huh7 cells; activation (reporter increase), % at 12.5 µM; Huh7 miR-122 Renilla luciferase sensor, 48 h; neutral wells = 0, positive control = 100; 340,000 tested, 0.3% active;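 active = mean replicate activation score at least 90 and every replicate individually at or above 90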;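 note: higher luciferase means less miR-122 activity so hits act as miR-122 inhibitors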
# SR-BI DiI inh – blocks mouse SR-BI lipid uptake from DiI-HDL | Q61009 | ldlA[mSR-BI] CHO cells, DiI-HDL uptake fluorescence, 3 h | inhibition, % at 12.5 µM | 320,000 tested, 0.96% active;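 active = mean replicate inhibition of at least 70% and a set share of replicates each scoring 70 or more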;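 note: 0% = median of neutral control wells and 100% = median of positive control wells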
# Target sequence (Q61009 whole entry, looked up): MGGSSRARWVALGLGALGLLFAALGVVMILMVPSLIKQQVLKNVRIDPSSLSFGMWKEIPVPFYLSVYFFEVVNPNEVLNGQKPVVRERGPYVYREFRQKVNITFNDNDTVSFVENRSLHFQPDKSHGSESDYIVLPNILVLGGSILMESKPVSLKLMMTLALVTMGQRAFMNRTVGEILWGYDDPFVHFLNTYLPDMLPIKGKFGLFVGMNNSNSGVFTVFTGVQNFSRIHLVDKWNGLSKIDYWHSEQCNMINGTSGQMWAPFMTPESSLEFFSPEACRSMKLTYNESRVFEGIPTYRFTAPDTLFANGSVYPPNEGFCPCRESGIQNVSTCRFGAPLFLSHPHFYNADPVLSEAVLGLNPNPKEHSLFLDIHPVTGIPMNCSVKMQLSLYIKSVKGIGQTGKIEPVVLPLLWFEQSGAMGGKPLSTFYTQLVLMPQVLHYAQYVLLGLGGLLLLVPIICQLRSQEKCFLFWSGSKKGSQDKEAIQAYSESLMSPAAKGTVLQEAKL
# ARNT-TACC3 inh – disruptors of human ARNT/TACC3 interaction; AlphaScreen His-ARNT PAS-B/GST-TACC3 binding, luminescence; TACC3 fragment carries E629A point mutation; inhibition, % at 9.99 µM; 390,000 tested, 0.66% active; Q9Y6A5;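 active = mean inhibition of replicates at least 50% and at least half of replicates each reaching 50%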;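 note: 0% = complete ARNT plus TACC3 wells and 100% = ARNT alone without TACC3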
# CAL PDZ FP-1 – inhibitors of human CAL PDZ peptide binding; inhibition, % at 24.9 µM; Q9HD26; AID 602252; purified CAL PDZ, TMR-peptide fluorescence polarization, 1 h; 300,000 tested, 0.92% active;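 active = mean inhibition of at least 30% with at least half of replicates also reaching 30%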;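 note: 0% = DMSO neutral control and 100% = excess unlabeled competitor peptide PRC23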
# CAL PDZ FP-2 – human CAL PDZ-peptide interaction inhibition; Q9HD26; purified CAL PDZ, TMR-peptide fluorescence polarization, 1 h; inhibition, % at 20 µM; 330,000 tested, 0.02% active; AID 504414;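 active = highest replicate inhibition of at least 40%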;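 note: plate controls were DMSO neutral control wells for no effect and unlabeled competitor peptide control wells for full effect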
#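 material = purified tagged CAL PDZ domain construct (CerCALP) | buffer or medium = sodium phosphate/NaCl buffer pH 7.4 with TCEP, IgG, Thesit | reagent = TMR-labelled reporter peptide T*-PRC34 bound in PDZ groove | incubation = 1 h room-temperature incubation prior to read | measured by = fluorescence polarization (mP) | evaluation = percent inhibition from loss of millipolarization | control set = unlabelled peptide and DMSO controls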
# Active calls of the source: *; ? = inconclusive; / = not tested or not shown; + = active, no number; ! = not active in a repeat; [ ] = another dose, or the depositor's remark.
SMILES,SR-BI DiI-HDL act,miR122 inh,SR-BI DiI inh,ARNT-TACC3 inh,CAL PDZ FP-1,CAL PDZ FP-2
O=C(C1=C(O)C(=O)N(CCN2CCOCC2)C1c1ccccc1)c1cccs1 (stereo not drawn),13.1,-1.3,-13.1,8.4,31.5*,-0.5
O=C(Nc1ccc2c(c1)[C@H]1C[C@@H](CC(=O)N3CCc4ccccc4C3)O[C@@H](CO)[C@H]1O2)C1CCOCC1,/,-6.0[16.7 µM],/,-1.4,/,/
O=C(COc1ccc(F)cc1Br)N1CCN(S(=O)(=O)/C=C/c2ccccc2)CC1,-9.7,1.7,9.6,-5.1,53.5*,-0.7
CN(C)CCCNC(=O)/C=C/c1ccc2c(c1)OCO2,70.3*,-5.4,-70.3,/,22.8,-1.0
Cc1[nH]c2ccccc2c1/C=N/Nc1ccc([N+](=O)[O-])cc1,-128.1,/,128.1*,1.8,-0.4,-0.1
O=C(C[C@@H]1CC[C@@H](NC(=O)Nc2cccc(F)c2)[C@H](CO)O1)NCC1CCCCC1,/,/,/,-2.1,/,/
COc1ccc(S(=O)(=O)N2CC[C@@H]3[C@@H](CO)N(C)c4ccc(-c5ccc(F)cc5)cc4[C@@H]32)cc1,/,195.6*[16.7 µM],/,19.5,/,/
Cc1occc1C(=O)Nc1sc2c(c1C(N)=O)CCCCC2,-73.4,15.6,73.4*,1.2,-1.2,-1.4
CCNS(=O)(=O)c1ccc2c3c(cccc13)C(=O)N2,-11.5,148.4*,11.5,-8.8,-0.7,-0.6
NC(=S)N/N=C\c1ccc(-c2cccc(Cl)c2Cl)o1,-78.5,-5.4,78.5*,-0.2,-0.1,-1.1
C[C@@H]1CN([C@H](C)CO)C(=O)Cc2cc(NC(=O)Nc3ccc4c(c3)OCO4)ccc2O[C@@H]1CN(C)Cc1ccc(C(F)(F)F)cc1,/,0.5[16.7 µM],/,-27.7,/,/
C[C@H]1CN([C@@H](C)CO)C(=O)c2cccc(NC(=O)Nc3ccccc3)c2O[C@@H]1CN(C)S(=O)(=O)c1ccc(Cl)cc1,/,-3.0[16.7 µM],/,1.8,/,/
C[C@H](CO)N1C[C@H](C)[C@@H](CN(C)Cc2ccc(Cl)c(Cl)c2)Oc2ccc(NS(=O)(=O)c3ccc(F)cc3)cc2CC1=O,/,-8.1[16.7 µM],/,/,/,/
COc1ccccc1Nc1nc(-c2sc(NC(=O)c3ccco3)nc2C)cs1,-85.1,/,85.1*,-3.9,-1.0,0.7
COC(=O)C[C@H]1CC[C@@H](NC(=O)Nc2ccc(C(F)(F)F)cc2)[C@H](CO)O1,/,/,/,-8.1,/,/
O=C(Cn1nc(Cc2cccnc2)c2ccccc2c1=O)Nc1cc(F)ccc1F,14.2,2.1,-14.2,-8.9,65.8*,-1.1
Cc1ccc(S(=O)(=O)Nc2ccccc2N=Cc2c(F)c(F)c(F)c(F)c2F)cc1,-91.5,/,91.5*,-3.8,-1.3,0.7
C/C(=C\C(=O)c1ccc(Br)cc1)NNC(=O)c1ccccc1,-86.1,/,86.1*,-3.6,-3.3,-0.5
CN(Cc1nc2ccccc2[nH]1)C(=O)C1CCC(=O)N(C2CCCC2)C1 (stereo not drawn),12.5,3.6,-12.5,-1.8,14.2,-0.8
CNC[C@H]1Oc2cc(C#CCN(C)C)ccc2S(=O)(=O)N([C@H](C)CO)C[C@H]1C,/,6.9[16.7 µM],/,-18.3,/,/
CCCn1cnc2c(SCc3ccccc3)nc(N)nc21,-6.9,-2.9,6.9,-5.7,-1.0,-0.1
O=C(O)c1cc(-c2ccc(/C=N/NC(=S)Nc3ccccc3)o2)ccc1Cl,-12.9,-3.4,12.9,/,-4.5,-0.1
NC(=S)N/N=C/c1ccc(-c2ccc(SC(F)F)cc2)o1,-74.3,10.2,74.3*,10.2,-3.5,-0.6
Cc1[nH]nc(NCCO)c1[N+](=O)[O-],-6.5,-2.1,6.5,-2.8,30.9*,4.5
Cc1ccc(Nc2nc(N)nc(CN3CCCCCC3)n2)cc1,4.0,0.8,-4.0,50.3*,1.3,-2.1
SMILES,SR-BI DiI-HDL act,miR122 inh,SR-BI DiI inh,ARNT-TACC3 inh,CAL PDZ FP-1,CAL PDZ FP-2
COc1ccc(OC)c2[nH]c(=O)c(CCNS(=O)(=O)c3ccc(Cl)cc3)cc12,-26.0,5.8,26.0,47.9*,-2.7,-2.7
CCn1c(SCC(=O)NC2CCS(=O)(=O)C2)nnc1-c1ccccc1 (stereo not drawn),21.5,3.0,-21.5,-1.9,-1.3,-0.7
O=C1CSC(=S)N1N=Cc1cccc(OCc2ccccc2)c1,/,6.2,/,/,/,/
Cc1ccc(OCCn2cc(/C=C(\C#N)C(=O)NCC3CCCO3)c3ccccc32)cc1 (stereo not drawn),-53.9,/,53.9,-0.5,-1.9,-0.3
CCc1c(C)nc(Nc2nc(C)c3cc(OC)ccc3n2)[nH]c1=O,-26.1,2.3,26.1,20.1,-3.2,-5.2
COc1ccc(/C=N/NC(=O)c2cccc([N+](=O)[O-])c2)c2ccccc12,-75.3,5.9,75.3*,-7.7,-1.8,-0.4
Cc1noc(C)c1C(=O)N(C)C[C@@H]1OCc2ccccc2-c2ccccc2C(=O)N([C@H](C)CO)C[C@H]1C,/,/,/,4.6,/,/
CC(=O)N(C1=C(O)c2ccccc2C(=O)C1=O)C1CCCCC1,22.2,-3.3,-22.2,3.5,-0.4,-0.8
O=S(=O)(c1ccc2c(c1)OCCO2)N(Cc1ccc(F)cc1)Cc1nnc(-c2cccs2)o1,-1.0,8.0,1.0,-0.7,42.9*,-2.0
O=C(Nc1c(F)cc(F)cc1Br)c1cc(-c2ccccc2)on1,?,0.2,-292.0,-3.3,80.4*,-1.1
COc1cc(CNc2nc(C)c([N+](=O)[O-])c(C)c2C#N)cc(OC)c1,-75.8,5.1,75.8*,-12.6,-13.9,-1.3
CCOC(=O)c1sc(NC(=O)CNCc2ccccn2)c(C(=O)OCC)c1C,/,/,/,48.5*,1.6,-2.1
CCn1c(=O)c2cc(C(=O)NCCN3CCOCC3)sc2c2ccccc21,-87.9,-0.4,87.9*,-1.2,-3.1,-0.9
CCS(=O)(=O)C(C)(CCl)C(=O)Nc1ccc(C(=O)OC)cc1 (stereo not drawn),-4.4,8.9,4.4,+,-5.0,-0.8
Cc1noc(C)c1S(=O)(=O)Nc1ccc2c(c1)CC(=O)N([C@@H](C)CO)C[C@@H](C)[C@H](CN(C)S(C)(=O)=O)O2,/,12.8[16.7 µM],/,-7.0,/,/
Cc1cccc(CS(=O)(=O)Cc2ccc(C(=O)O)o2)c1,-8.4,-3.7,8.4,-10.2,74.6*,-1.3
COCc1cc(C)nc(OCC(=O)N/N=C/c2cccc(OC)c2)c1C#N,-6.3,0.7,6.3,-1.7,4.1,-0.7
COc1cnc(-c2ccccn2)nc1Oc1cccc(C(F)(F)F)c1,-5.8,/,5.8,/,4.0,-1.9
CCCC#Cc1cnc2c(c1)C(=O)N([C@@H](C)CO)C[C@H](C)[C@@H](CN(C)C(=O)NCCC)O2,/,7.5[16.7 µM],/,-3.1,/,/
Cc1nn(-c2ccccc2)c(C)c1/C=N\N1CCN(c2ccc(Cl)cc2)CC1,-79.9,1.3,79.9*,-1.9,-2.3,-0.3
